# Source: ChEMBL document CHEMBL1157704, “Potent activity against K562 cells by polyamide-seco-CBI conjugates targeting histone H4 genes” (Bioorg Med Chem, 2010)
# pEC50: −log10 of the molar value. Calls of active or inactive are those of the source.
# Key:
# K562 [1] = experiment: Cell cycle arrest in human K562 cells assessed as increase in accumulation at S phase at 125 to 250 nM after 48 hrs propidium iodide staining-based FACS analysis; assay type: functional
# Outline: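 K562 cells, from ATCC and kept under ATCC-recommended conditions, were treated for 48 h and pelleted at 200g for 5 min. They were resuspended in PBS, fixed with prechilled 70% ethanol and stained with propidium iodide at 50 µg/mL. DNA content was read by flow cytometry to assign the G0–G1, S and G2–M fractions; sub-2C DNA content was taken as apoptosis.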
# K562 [2] = experiment: Effect on PLCB2 gene expression in human K562 cells assessed as change in mRNA transcript expression at 10 nM after 48 hrs by DNA microarray analysis relative to control; assay type: functional
# Outline: (§1)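 K562 CML cells (b3a2 Bcr-Abl) in standard ATCC-recommended culture, exposed once to 10 nM conjugate and harvested at 48 h. Untreated controls were also collected at 48 h. Transcripts were profiled on Human Gene 1.0 ST whole-genome oligonucleotide arrays, and each treated level was expressed relative to the untreated control, with a cutoff of at least twofold change.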
# K562 [3] = experiment: Effect on STAG1 gene expression in human K562 cells assessed as change in mRNA transcript expression at 10 nM after 48 hrs by DNA microarray analysis relative to control; assay type: functional; outline: as §1
# K562 [4] = experiment: Effect on LOC10012 gene expression in human K562 cells assessed as change in mRNA transcript expression at 10 nM after 48 hrs by DNA microarray analysis relative to control; assay type: functional; outline: as §1
# K562 [5] = experiment: Effect on C0MMD1 gene expression in human K562 cells assessed as change in mRNA transcript expression at 10 nM after 48 hrs by DNA microarray analysis relative to control; assay type: functional
# Outline: (§2)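 Transcripts were profiled on Affymetrix GeneChip Human Gene 1.0 ST arrays in K562 cells treated at 10 nM. Treated cells were collected at 6, 12, 24 and 48 h; untreated controls were collected at 48 h. Transcripts changed at least twofold versus control were scored.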
# K562 [6] = experiment: Effect on IMMP2L gene expression in human K562 cells assessed as change in mRNA transcript expression at 10 nM after 48 hrs by DNA microarray analysis relative to control; assay type: functional; outline: as §1
# K562 [7] = experiment: Effect on PRG2 gene expression in human K562 cells assessed as change in mRNA transcript expression at 10 nM after 48 hrs by DNA microarray analysis relative to control; assay type: functional; outline: as §1
# K562 [8] = experiment: Effect on GPR56 gene expression in human K562 cells assessed as change in mRNA transcript expression at 10 nM after 48 hrs by DNA microarray analysis relative to control; assay type: functional; outline: as §2
# K562 [9] = experiment: Effect on ATP1B2 gene expression in human K562 cells assessed as change in mRNA transcript expression at 10 nM after 48 hrs by DNA microarray analysis relative to control; assay type: functional; outline: as §2
# K562 [10] = experiment: Effect on HIST2H2A gene expression in human K562 cells assessed as change in mRNA transcript expression at 10 nM after 48 hrs by DNA microarray analysis relative to control; assay type: functional; outline: as §1
# K562 [11] = experiment: Effect on COMMD10 gene expression in human K562 cells assessed as change in mRNA transcript expression at 10 nM after 48 hrs by DNA microarray analysis relative to control; assay type: functional; outline: as §2
# K562 [12] = experiment: Induction of apoptosis in human K562 cells assessed as non-viable necrotic cells at 250 nM after 48 hrs by annexin-V FITC and propidium iodide staining-based FACS analysis; assay type: functional
# Outline: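 Treated K562 cells […] stained with Annexin V-FITC/propidium iodide. Apoptosis was scored by two-dimensional flow cytometry at a core FACS facility.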
# K562 [13] = experiment: Effect on TRY6/PRS gene expression in human K562 cells assessed as change in mRNA transcript expression at 10 nM after 48 hrs by DNA microarray analysis relative to control; assay type: functional
# Outline: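 K562 CML cells (b3a2 Bcr-Abl) kept under standard culture conditions were exposed to 10 nM conjugate and harvested at 6, 12, 24 and 48 h. Untreated controls were harvested at 48 h. Whole-transcript oligonucleotide microarray profiling was done, and changes of at least twofold versus control were scored.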
# K562 [14] = experiment: Effect on LGALS12 gene expression in human K562 cells assessed as change in mRNA transcript expression at 10 nM after 48 hrs by DNA microarray analysis relative to control; assay type: functional; outline: as §1
# K562 [15] = experiment: Downregulation of histone H4C mRNA expression in human K562 cells at 125 nM after 48 hrs by real-time PCR analysis; assay type: functional, cell-based
# Outline: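 K562 cells were treated for 48 h, and H4c and H4e mRNA were measured by one-step real-time RT-PCR. Reverse transcription ran at 50 °C for 10 min, then hot-start activation at 95 °C for 15 min. Cycling was 45 cycles of 95 °C 15 s, 55 °C 30 s and 72 °C 30 s. Levels were normalized to GAPDH mRNA; error bars are SD.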
# K562 [16] = experiment: Effect on HIST1H3D gene expression in human K562 cells assessed as change in mRNA transcript expression at 10 nM after 48 hrs by DNA microarray analysis relative to control; assay type: functional; outline: as §2
# K562 [17] = experiment: Effect on BBS9 gene expression in human K562 cells assessed as change in mRNA transcript expression at 10 nM after 48 hrs by DNA microarray analysis relative to control; assay type: functional; outline: as §2
# K562 [18] = experiment: Induction of apoptosis in human K562 cells assessed as non-viable necrotic cells at 125 nM after 48 hrs by annexin-V FITC and propidium iodide staining-based FACS analysis; assay type: functional
# Outline: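 K562 cells were exposed to conjugate in culture medium for 48 h, then stained with annexin V-FITC plus propidium iodide. Cell populations were quantified by flow cytometry.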
# K562 [19] = experiment: Effect on JUN gene expression in human K562 cells assessed as change in mRNA transcript expression at 10 nM after 48 hrs by DNA microarray analysis relative to control; assay type: functional; outline: as §1
# K562 [20] = experiment: Effect on MRPS28 gene expression in human K562 cells assessed as change in mRNA transcript expression at 10 nM after 48 hrs by DNA microarray analysis relative to control; assay type: functional; outline: as §1
# K562 [21] = experiment: Effect on RHCE/RHD gene expression in human K562 cells assessed as change in mRNA transcript expression at 10 nM after 48 hrs by DNA microarray analysis relative to control; assay type: functional; outline: as §1
# K562 [22] = experiment: Cytotoxicity against human K562 cells by MTS assay; assay type: functional, cell-based
# Outline: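 Proliferation of K562 cells (ATCC, standard culture) was read as mitochondrial conversion of the MTS tetrazolium to formazan, using the CellTiter 96 Aqueous One reagent. EC50 was derived from these readings.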
# K562 [23] = experiment: Effect on S100A4 gene expression in human K562 cells assessed as change in mRNA transcript expression at 10 nM after 48 hrs by DNA microarray analysis relative to control; assay type: functional; outline: as §1
# K562 [24] = experiment: Effect on CD226 gene expression in human K562 cells assessed as change in mRNA transcript expression at 10 nM after 48 hrs by DNA microarray analysis relative to control; assay type: functional; outline: as §2
# K562 [25] = experiment: Effect on DIAPH2 gene expression in human K562 cells assessed as change in mRNA transcript expression at 10 nM after 48 hrs by DNA microarray analysis relative to control; assay type: functional; outline: as §2
smiles,measurement,setting,value
CC(=O)Nc1cn(C)c(C(=O)Nc2cn(C)c(C(=O)NCCC(=O)Nc3cn(C)c(C(=O)NCCCC(=O)Nc4cc(C(=O)Nc5cn(C)c(C(=O)Nc6ccc7[nH]c(C(=O)N8CC(CCl)c9c8cc(O)c8ccccc98)cc7c6)n5)n(C)c4)n3)n2)n1 (stereo not given),Activity,K562 [1],Active
same,fold change (FC),K562 [2],>=2
same,fold change (FC),K562 [3],>=2
same,fold change (FC),K562 [4],>=2
same,fold change (FC),K562 [5],>=2
same,fold change (FC),K562 [6],>=2
same,fold change (FC),K562 [7],>=2
same,fold change (FC),K562 [8],>=2
same,fold change (FC),K562 [9],>=2
same,fold change (FC),K562 [10],>=2
same,fold change (FC),K562 [11],>=2
same,Activity,K562 [12],2.58%
same,fold change (FC),K562 [13],>=2
same,fold change (FC),K562 [14],>=2
same,Activity,K562 [15],Active
same,fold change (FC),K562 [16],>=2
same,fold change (FC),K562 [17],>=2
same,Activity,K562 [18],2.07%
same,fold change (FC),K562 [19],>=2
same,fold change (FC),K562 [20],>=2
same,fold change (FC),K562 [21],>=2
same,pEC50,K562 [22],7.01
same,fold change (FC),K562 [23],>=2
same,fold change (FC),K562 [24],>=2
same,fold change (FC),K562 [25],>=2
